Several values for one entry are separate records, joined by “and”; a condition that tells them apart may be missing. Identical values can stand only once.
Tests used:
Sus scrofa [1] = species: Sus scrofa; assay: Inhibition of H+/K+ ATPase in pig stomach at 100 uM; format: tissue-based
Procedure, shortened: (§1)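 Enzyme from hog fundic mucosa: vesicles were isolated by differential and sucrose/Ficoll gradient centrifugation, lyophilized, resuspended in water, kept at -80° and used within 2–3 weeks. The 1 ml assay held 10 µg vesicle protein, 3 mM MgSO₄, 3 mM ATP and 40 mM Tris/HCl pH 7.4, ±15 mM KCl. Inorganic phosphate was the read-out, and H⁺,K⁺-ATPase activity was taken as the K⁺-dependent difference.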

Sus scrofa [2] = species: Sus scrofa; assay: Inhibition of H+/K+ ATPase in pig stomach at 10 uM; format: tissue-based; procedure, shortened: as §1
Sus scrofa [3] = species: Sus scrofa; assay: Inhibition of H+/K+ ATPase in pig stomach at 1 uM; format: tissue-based; procedure, shortened: as §1
[4] = Inhibition of H+/K+ ATPase in pig stomach; format: tissue-based, Sus scrofa; procedure, shortened: as §1

SMILES	inhibition (Sus scrofa [1])	inhibition (Sus scrofa [2])	inhibition (Sus scrofa [3])	IC50 [4] [nM]
C[C@]12CC[C@]3(C1)[C@H](C[C@H]2O)C[C@@H](OC(=O)c1ccccc1)[C@H]1[C@](C)(C(=O)O)CCC[C@@]13C	30%	3%	-4%	–
CC(=O)OC[C@]1(C)CCC[C@@]2(C)[C@H]1[C@H](O)C[C@H]1C[C@@H](OC(C)=O)[C@@]3(C)CC[C@]12C3	62%	33%	-2%	–
CC(=O)O[C@H]1C[C@@H]2C[C@@H](OC(=O)c3ccccc3)[C@H]3[C@](C)(C(=O)O)CCC[C@]3(C)[C@]23CC[C@@]1(C)C3	94%	21%	3%	–
CC(=O)O[C@@H]1C[C@@H]2C[C@@H](OC(=O)c3ccccc3)[C@H]3[C@](C)(C(=O)O)CCC[C@]3(C)[C@]23CC[C@@]1(C)C3	98%	38%	7%	–
CC(=O)OC[C@]1(C)CCC[C@@]2(C)[C@H]1[C@H](OC(=O)c1ccccc1)C[C@H]1CC(=O)[C@@]3(C)CC[C@]12C3	72%	71%	40%	–
C[C@]12CC[C@]3(C1)[C@@H](C[C@@H](O)[C@H]1[C@](C)(CO)CCC[C@@]13C)C[C@@H]2O	24%	–	–	–
COC(=O)[C@]1(C)CCC[C@@]2(C)[C@H]1[C@H](O)C[C@H]1C[C@H](O)[C@@]3(C)CC[C@]12C3	22%	5%	-2%	–
CC(=O)O[C@H]1C[C@@H]2C[C@@H](O)[C@H]3[C@](C)(C(=O)O)CCC[C@]3(C)[C@]23CC[C@@]1(C)C3	21%	13%	2%	–
COC(=O)[C@]1(C)CCC[C@@]2(C)[C@H]1[C@H](OC(=O)c1ccccc1)C[C@H]1C[C@@H](O)[C@@]3(C)CC[C@]12C3	64%	59%	12%	–
COC(=O)[C@]1(C)CCC[C@@]2(C)[C@H]1[C@H](O)C[C@H]1CC(=O)[C@@]3(C)CC[C@]12C3	52%	4%	-5%	–
COC(=O)[C@]1(C)CCC[C@@]2(C)[C@H]1[C@H](OC(=O)c1ccccc1)C[C@H]1CC(=O)[C@@]3(C)CC[C@]12C3	81%	74%	36%	3000
C[C@]12CC[C@]3(C1)[C@H](CC2=O)C[C@@H](OC(=O)c1ccccc1)[C@H]1[C@@](CO)(C(=O)O)CCC[C@@]13C	24%	–	–	–
CC(=O)O[C@@H]1C[C@H]2CC(=O)[C@@]3(C)CC[C@@]2(C3)[C@@]2(C)CCC[C@@](C)(C(=O)O)[C@H]12	33%	7%	1%	–
COC(=O)[C@]1(C)CCC[C@@]2(C)[C@H]1[C@H](OC(=O)c1ccccc1)C[C@H]1C[C@H](O)[C@@]3(C)CC[C@]12C3	68%	64%	10%	–
C[C@@]12CC[C@]3(C1)[C@H](CC2=O)C[C@@H](OC(=O)c1ccccc1)[C@H]1[C@](C)(CO)CCC[C@@]13C	45%	21%	-1%	–
COC(=O)[C@]1(C)CCC[C@@]2(C)[C@H]1[C@H](OC(=O)c1ccccc1)C[C@H]1C[C@@H](OC(C)=O)[C@@]3(C)CC[C@]12C3	61%	58%	35%	3000
COC(=O)[C@]1(C)CCC[C@@]2(C)[C@H]1[C@H](OC(=O)c1ccccc1)C[C@H]1C/C(=N\O)[C@@]3(C)CC[C@]12C3	75%	67%	24%	–
C[C@]12CC[C@]3(C1)[C@@H](C[C@@H](OC(=O)c1ccccc1)[C@H]1[C@](C)(C(=O)O)CCC[C@@]13C)C[C@@H]2O	72%	12%	1%	–
C[C@]12CC[C@]3(C1)[C@H](CC2=O)C[C@@H](OC(=O)c1ccccc1)[C@H]1[C@](C)(C(=O)O)CCC[C@@]13C	62% and 64%	21% and 14%	7% and -0%	–
C[C@]12CC[C@]3(C1)[C@@H](C[C@@H](O)[C@H]1[C@](C)(C(=O)O)CCC[C@@]13C)C[C@@H]2O	8%	–	–	–
C[C@]12CC[C@]3(C1)[C@@H](CC(=O)[C@H]1[C@](C)(C(=O)O)CCC[C@@]13C)CC2=O	12%	1%	-1%	–
C[C@]12CC[C@]3(C1)[C@@H](C[C@@H](O)[C@H]1[C@](C)(CO)CCC[C@@]13C)C[C@H]2O	7%	-3%	–	–
CC(=O)OC[C@]1(C)CCC[C@@]2(C)[C@H]1[C@H](OC(C)=O)C[C@H]1C[C@H](OC(C)=O)[C@@]3(C)CC[C@]12C3	57%	18%	13%	–
C[C@]12CC[C@]3(C1)[C@H](C/C2=N\O)C[C@@H](OC(=O)c1ccccc1)[C@H]1[C@](C)(C(=O)O)CCC[C@@]13C	80%	26%	11%	–
COC(=O)[C@]1(C)CCC[C@@]2(C)[C@H]1[C@H](OC(=O)c1ccccc1)C[C@H]1C[C@H](OC(C)=O)[C@@]3(C)CC[C@]12C3	62%	61%	49%	–
CC(=O)OC[C@]1(C)CCC[C@@]2(C)[C@H]1[C@H](O)C[C@H]1C[C@H](OC(C)=O)[C@@]3(C)CC[C@]12C3	79%	40%	5%	–
